# Compound activity (PubChem)
# A selection: hits, their analogues and other compounds. The true share with any hit is near 3.5%.
# RGS4 pot = potentiators or activators of RGS4; HEK293 M3R/inducible RGS4, carbachol calcium flux Fluo4; hits give low values; B-score at 10 µM; 0.92% of 310,000 active;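 active means B-score of the integrated calcium signal more than 4 SD below the library mean, with starting fluorescence not abnormally high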;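 further: negative B-score means reduced calcium response which marks RGS4 activation or potentiation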
#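 Assay system: HEK293 FlpIn-TREx cells, stable M3R, doxycycline-inducible RGS4 / Probe or stimulus: carbachol, ECmax concentration / Times: overnight RGS4 induction, 30 min dye load 37 °C, 20 min compound RT / Signal: kinetic calcium fluorescence imaging with Fluo4-AM dye, 2 µM / Measure: Agonist-evoked peak-minus-minimum fluorescence over baseline, integrated ratio, B score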
# MrgX1 antagonist = blocks BAM8-22 activation of human MrgX1 receptor; Q96LB2; MRGX1-HEK293 calcium flux, Fluo-4, BAM8-22 antagonism; hits give low values; B-score at 10 µM; 1.3% of 310,000 active;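 active means calcium-response B-score plate-corrected more than 3 library SD below zero, starting fluorescence within 5 deviations, no agonist response on first addition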;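 further: peak minus trough fluorescence over baseline after final BAM8-22 challenge near maximal dose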
# Target sequence (Q96LB2 whole entry, looked up): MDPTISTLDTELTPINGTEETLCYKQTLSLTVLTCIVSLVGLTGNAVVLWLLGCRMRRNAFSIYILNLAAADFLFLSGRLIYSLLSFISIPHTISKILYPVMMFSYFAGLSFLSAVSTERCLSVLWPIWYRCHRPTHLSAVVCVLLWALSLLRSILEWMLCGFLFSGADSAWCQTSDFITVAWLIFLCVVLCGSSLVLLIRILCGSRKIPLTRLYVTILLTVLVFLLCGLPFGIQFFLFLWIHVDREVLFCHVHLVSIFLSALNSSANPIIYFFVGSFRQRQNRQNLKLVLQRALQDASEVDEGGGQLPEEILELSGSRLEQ
# MrgX1 agonist = activates human MrgX1 receptor signaling | Q96LB2 | MrgX1-HEK293 cells, Fluo-4 calcium fluorescence, agonist mode; hits give high values | B-score at 10 µM | 0.44% of 310,000 active | AID 588627;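 active means calcium response B-score plate-corrected fluorescence ratio at least 3 library SD, with starting fluorescence B-score inside 5 SD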
#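 Assay system: stable human MrgX1 HEK293 cell line. Quantity: 15,000 cells per well. Schedule: cells plated overnight, dye loaded 0.5 h 37 °C, 0.5 h room temperature. Detection: Fluo-4 NW calcium-flux fluorescence, kinetic read. Read-out basis: peak-minus-minimum fluorescence over baseline, converted to B scores. Control set: positive and negative control wells on each plate.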
# MrgX1 allo act = allosterically activates human MrgX1 receptor signaling. AID 588675. MrgX1-HEK293, Fluo-4 calcium flux, FDSS; hits give high values. Q96LB2. B-score at 10 µM. 0.63% of 310,000 active;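 active means plate-corrected calcium response at least 3 library SD above typical, normal starting fluorescence, not activating the receptor alone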;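 further: compound read alongside a low EC10 to EC30 dose of BAM8-22 agonist; peak minus trough fluorescence over baseline measured at the second addition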
# RGS4 inh = inhibitors of human RGS4 | P49798 | HEK293 M3R/RGS4 inducible, Fluo-4 calcium flux; hits give high values; triggered by carbachol at its EC20 | B-score at 10 µM | 0.45% of 310,000 active;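 active means B-score, a plate-corrected calcium signal, over three deviations above library mean, with baseline fluorescence within five deviations of library mean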;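 further: RGS4 expression induced by doxycycline in cells with stable M3 receptor; B-score is computed from the integrated fluorescence ratio over baseline after carbachol; higher B-score means a larger calcium signal and so more RGS4 inhibition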
# Target sequence (P49798 whole entry, looked up): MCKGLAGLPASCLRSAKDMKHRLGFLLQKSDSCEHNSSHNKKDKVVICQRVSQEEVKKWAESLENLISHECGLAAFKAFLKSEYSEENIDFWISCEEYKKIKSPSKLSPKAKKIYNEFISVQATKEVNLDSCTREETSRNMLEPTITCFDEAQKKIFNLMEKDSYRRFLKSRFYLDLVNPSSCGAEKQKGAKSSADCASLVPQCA
# * marks the source's active call; other numbers are inactive results; i = inactive; . = not tested or not shown.
SMILES,RGS4 pot,MrgX1 antagonist,MrgX1 agonist,MrgX1 allo act,RGS4 inh
COC(=O)c1c(NC(=O)CN2C(=O)NC3(CCC(C(C)(C)C)CC3)C2=O)sc2c1CCCCC2 (stereo not drawn),i,i,i,i,i
Cc1cc2oc(=O)cc(CN3CCOCC3)c2cc1C(C)C,i,i,i,i,i
O=C(CNS(=O)(=O)c1cccc2nsnc12)NCCc1ccccc1,i,i,i,i,i
COC(=O)c1ccc(CN2CCC(CO)(CCOc3ccccc3)CC2)cc1,-6.95*,i,i,i,i
CCN(CC)CCSc1nc2ccccc2n1Cc1ccccc1,-9.11*,i,i,i,i
COc1ccc(NC(=S)N(Cc2ccc(Cl)cc2)Cc2ccc(C(=O)O)cc2)cc1Cl,i,-4.64*,i,i,i
CCOC(=O)c1c(NC(=O)CSc2c[nH]c3ccccc23)sc2c1CCC2,-7.1*,i,i,i,i
CC(=O)c1cccc(Nc2nc(-c3sc(N)nc3C)cs2)c1,-7.22*,i,i,i,i
OCC[C@@H]1C[C@H](O)[C@@H](O)[C@@]2(Cc3ccccc3O2)O1,i,i,i,i,i
COc1ccc(C(=O)c2ccc(OC)c(OC)c2)cc1,i,-5.01*,i,i,i
CC1=[N+](C)N(c2ccccc2)C(=O)C1N=C/C=C/c1ccccc1 (stereo not drawn),-7.5*,i,i,i,i
COCCn1c(C(C)C)nc2ccccc21,i,i,i,i,i
CCOC(=O)c1ccc(N2Cc3ccccc3C2=N)cc1,-7.34*,i,i,i,i
O=c1cc(-c2ccccc2)c2cc(Cl)c(O)c(CN3CCOCC3)c2o1,i,i,i,9.79*,i
CCc1cc2c(-c3ccccc3)cc(=O)oc2c(CN2CCOCC2)c1O,i,i,42.6*,i,i
C/C(=N\O)C(C)(C)Nc1ccc(Cl)cc1,i,i,43.6*,i,i
CC(C)c1ccc(OCC(=O)NCCO)cc1,i,i,i,i,i
Cc1cc(C)n2nc3nc(N4CCCCC4)nc(-c4ccco4)c3c2n1,i,-4.67*,i,i,i
Cc1c([C@@H]2C[C@H]3CN(Cc4cccc(Cl)c4)C(=O)[C@]34CCCN24)cnn1C,i,i,i,i,i
CC12CCC(C(=O)N(CSC(=S)N/N=C\c3ccccc3O)C1=O)C2(C)C (stereo not drawn),i,i,i,9.33*,i
CCn1c(SCC(=O)Nc2ccc3c(c2)OCCO3)nnc1-c1ccco1,i,i,i,i,i
COc1ccccc1CNC(=O)CN(c1ccc(C)cc1)S(=O)(=O)c1c(C)nn(C)c1C,i,i,i,i,i
O=C(c1cccs1)N1CCC(c2ccccc2)C1 (stereo not drawn),i,i,i,i,i
CCn1c(=S)sc2c(=O)n(-c3ccccc3)c(SC)nc21,i,i,i,7.74*,i
O=C1CCCc2oc3c(cc(NS(=O)(=O)c4ccc5c6c(cccc46)C(=O)N5)c4ccccc43)c21,i,i,i,7*,i
SMILES,RGS4 pot,MrgX1 antagonist,MrgX1 agonist,MrgX1 allo act,RGS4 inh
O=C(NCc1cccnc1)c1ccc(COc2ccccc2Br)cc1,i,i,i,i,i
CSc1ccc(CN(C)C(=O)C(Cc2ccccc2)NC(=O)c2ccccc2)cc1 (stereo not drawn),-7.35*,i,i,i,i
N=C1/C(=C/c2ccc(-c3cccc(C(=O)O)c3)o2)C(=O)N=C2SC=C(c3ccccc3)N12,-8.37*,-7.6*,i,i,i
C=CCN(c1ccccc1)S(=O)(=O)c1cccc(C(=O)Nc2cccc(C)n2)c1,i,i,i,i,i
Cc1nc(N2CCOCC2)nc(OCCN2CCOCC2)c1[N+](=O)[O-],i,-5.25*,i,i,i
O=C(Nc1cccc(Cl)c1)c1cccc(N2C(=O)C3CC=CCC3C2=O)c1 (stereo not drawn),i,i,i,i,i
CCOC(=O)c1c(CSc2cccs2)n(C)c2cc(Br)c(O)c(CN(C)C)c12,i,i,i,i,i
COc1cc(C2C3=C(CCCC3=O)Nc3ccc4ncccc4c32)ccc1O (stereo not drawn),i,i,i,i,i
COc1cc2c(cc1OC)C(c1cc(C)ccc1C)CC(=O)N2 (stereo not drawn),i,i,i,i,i
O=c1c2ccccc2nc(COc2ccccc2)n1/N=C/c1c[nH]c2ccccc12,i,i,i,i,i
CCCCn1c(N)c(N(CC(C)C)C(=O)c2cc(S(=O)(=O)N3CCOCC3)ccc2Cl)c(=O)[nH]c1=O,i,i,i,i,i
COc1ccc(NC(=O)CN2CCN(C(=S)NC3CCCC3)CC2)cc1,i,i,i,i,i
CCC(=O)N1N=C(c2ccc(NS(C)(=O)=O)cc2)CC1c1ccc(N(C)C)cc1 (stereo not drawn),i,i,i,i,i
CN(C)c1ncnc2sc(-c3ccccc3)cc12,i,-7.06*,i,i,i
O=c1oc2cc(O)ccc2cc1-c1nc2c(s1)CCc1ccccc1-2,.,i,i,i,.
O=[N+]([O-])c1ccc(N/N=C/c2cn(-c3ccccc3)nc2-c2ccccc2)cc1,i,-4.54*,i,i,i
O=C(N/N=C/c1ccc(O)c(O)c1)NC12CC3CC(CC(C3)C1)C2,i,i,i,i,5.07*
CC(NS(=O)(=O)c1ccccc1)C(=O)Nc1ccc2c(c1)OCCO2 (stereo not drawn),i,i,i,i,i
COc1cc(/C=C2\SC(=Nc3ccccc3)N(Cc3ccco3)C2=O)ccc1OC(C)C(=O)O (stereo not drawn),i,i,i,i,i
CC(C)CC(NC(=O)OC(C)(C)C)c1cn([C@@H](Cc2ccc(O)cc2)C(=O)N2CCN(C(=O)OC(C)(C)C)CC2)nn1 (stereo partly drawn),i,i,i,i,i
Cc1onc(-c2ccccc2)c1C(=O)NNC(=O)c1ccccc1O,i,i,i,i,i
O=C(Nc1ccc(Cl)cc1)c1cc(Br)ccc1OCC(=O)N1CCOCC1,i,i,i,i,i
CC(C)(C)NC(=O)C(c1ccncc1)N(C(=O)Cn1nnc(-c2ccc(F)cc2)n1)c1ccc(F)cc1 (stereo not drawn),i,-5.61*,i,i,i
COc1ccc(N2CCN(Cc3cc4c(cc3Br)OCCO4)CC2)cc1,-7*,i,i,i,i
Cc1cc(C)cc(NC(=O)C(OC(=O)c2ccc([N+](=O)[O-])o2)c2ccccc2)c1 (stereo not drawn),i,-6.63*,i,i,i
